This is an account of results in ChEMBL document CHEMBL4622838, “Deuteration of the farnesyl terminal methyl groups of δ-tocotrienol and its effects on the metabolic stability and ability of inducing G-CSF production” (Bioorg Med Chem, 2020).

Activity calls are given as the source filed them. No cut-off for these calls is given here.

A short description of data set [1]: AUC (0 to last) in CD2F1 mouse at 50 mg/kg, iv measured up to 24 hrs. In kind it is ADME, organism-based. Also on record: dose 50 mg/kg, route intravenous, time 0 - last. The following applies: in vivo. The essentials: (§1)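 Single IV bolus in CD2F1 mice, emulsified in PBS with 33% PEG400 and 2% tween 80 (150 µL/mouse, 0.22 µm filtered), n = 4 per group. Retro-orbital blood into EDTA-K tubes at 0, 5, 10, 30 min and 1, 2, 4, 6, 12, 24 h. Plasma extracted with methanol/ascorbic acid plus heptane/BHT, internal standard, HPLC-fluorescence.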

The nature of data set [2]: Cmax in CD2F1 mouse at 200 mg/kg, sc measured up to 24 hrs. Type of data set: ADME, organism-based. Also on record: dose 200 mg/kg, route subcutaneous. The following applies: in vivo. An outline of the steps: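 Single subcutaneous dose, 200 mg/Kg, emulsified in PBS with 5% tween 80, 100 µL/mouse, filter-sterilized; n = 4 per group. Retro-orbital blood into EDTA potassium tubes at 0, 7.5, 15, 30 min, 1, 2, 4, 6, 8, 12, 24 h; plasma at -80 °C. Heptane/methanol extraction with internal standard, HPLC-fluorescence; peak concentration taken from the concentration-time profile.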

Data set [3] can be described thus: AUC (0 to last) in CD2F1 mouse at 200 mg/kg, sc measured up to 24 hrs. In kind it is ADME, organism-based. Details: dose 200 mg/kg, route subcutaneous, time 0 - last. The following applies: in vivo. An outline of the steps: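 Single SC injection in CD2F1 mice, emulsified in PBS with 5% tween 80 (100 µL/mouse, 0.22 µm filtered), n = 4 per group. Retro-orbital blood into EDTA-K tubes at 0, 7.5, 15, 30 min and 1, 2, 4, 6, 8, 12, 24 h. Plasma extracted with methanol/ascorbic acid plus heptane/BHT, internal standard, HPLC-fluorescence.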

Data set [4] can be described thus: Intrinsic clearance in mouse liver microsomes. In kind it is ADME, Microsome. The essentials: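 Mouse liver microsomes (5 mg protein/mL) in potassium phosphate buffer pH 7.4 with EDTA; compound 1 µM preincubated 30 min at 37 °C, reaction started with NADPH-generating system (NADP⁺, glucose-6-phosphate, MgCl₂, G6PDH); no-NADPH control. Sampled at 5, 15, 30 min into cold acetonitrile with internal standard; percent remaining measured; half-life and clearance calculated; n = 3.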
A general note: Liver microsomes are a subcellular fraction often used to study metabolism.

The nature of data set [5]: Half life in mouse liver microsomes. In kind it is ADME, Microsome.
A short description of data set [6]: Metabolic stability in mouse liver microsomes assessed as compound degradation at 1 uM preincubated for 30 mins followed by NADPH addition measured up to 30 mins by HPLC-UV analysis. In kind it is ADME, Microsome. The following applies: 0.5 h. An outline of the steps: (§2)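 Mouse liver microsomes (5 mg protein/mL) in 0.2 M potassium phosphate, pH 7.4, with EDTA. Test compound at 1 µM preincubated 30 min at 37 °C, then started with an NADPH-generating system (NADP⁺, Glc-6-PO₄, MgCl₂, G6PDH); controls received buffer in place of NADPH. Sampled at 5, 15 and 30 min into cold acetonitrile containing GT3 internal standard. Percent remaining reported, n = 3.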

The nature of data set [7]: Clearance in CD2F1 mouse at 50 mg/kg, iv measured up to 24 hrs. The following applies: in vivo. Type of data set: ADME, organism-based. An outline of the steps: (§3)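 Single IV bolus, 50 mg/Kg, emulsified in PBS with 33% PEG400 and 2% tween 80, 150 µL/mouse, filter-sterilized; n = 4 per group. Retro-orbital blood into EDTA potassium tubes at 0, 5, 10, 30 min, 1, 2, 4, 6, 12, 24 h. Plasma extracted with methanol (2% ascorbic acid) and heptane (1% BHT) plus internal standard; HPLC-fluorescence quantitation.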

The nature of data set [8]: Volume of distribution in CD2F1 mouse at 50 mg/kg, iv measured up to 24 hrs. The following applies: in vivo. In kind it is ADME, organism-based. The essentials: as §3
Data set [9] in a line: AUC (0 to infinity) in CD2F1 mouse at 50 mg/kg, iv measured up to 24 hrs. Type of data set: ADME, organism-based. Also on record: dose 50 mg/kg, time infinity, route intravenous. The following applies: in vivo. An outline of the steps:
as §1

The nature of data set [10]: Plasma concentration in CD2F1 mouse at 200 mg/kg, sc administered as single dose measured after 1 hr by HPLC-fluorescence analysis. In kind it is ADME, organism-based. The essentials: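 Single subcutaneous dose of 200 mg/Kg in CD2F1 mice, emulsified in PBS with 5% tween 80 and filter-sterilized, n = 3–4. Retro-orbital blood drawn at 0 min to 24 h. Plasma mixed with internal standard, methanol containing 2% ascorbic acid and heptane containing 1% BHT. Upper layer dried under N₂, reconstituted in methanol and quantified by HPLC-fluorescence.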

Data set [11] relates to Mus musculus. The data set can be described thus: Induction of G-CSF production in CD2F1 mouse at 200 mg/kg, sc by G-CSF ELISA kit method. Type of data set: functional, organism-based. The following applies: TDE = time-dependent effect. An outline of the steps:
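CD2F1 mice, subcutaneous dose of 0.5 mM/Kg (200 mg/Kg) emulsified in PBS with 5% tween 80, n = 3–4. Blood taken into EDTA-K tubes at 8, 12, 24 and 48 h. Plasma spun at 1200 rpm, 15 min, 4 °C and held at −80 °C. G-CSF measured by mouse ELISA, each sample run in duplicate and averaged, with a standard curve on every plate.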
On the technique in general: An ELISA detects its analyte on a solid surface through an enzyme-linked reagent.

In data set [12] the test system is Mus musculus. Nature of the data set: Induction of G-CSF production in CD2F1 mouse at 200 mg/kg, sc pretreated with ketoconazole after 24 hrs by G-CSF ELISA kit method. In kind it is functional, organism-based. The essentials: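 CD2F1 mice received ketoconazole in corn oil (5 mg/250 µL/mouse) by oral gavage at 26, 14 and 2 h before drug. Drug then given subcutaneously at 200 mg/Kg in 5% tween 80/PBS, n = 3. Plasma collected at 8 and 24 h. G-CSF measured by ELISA in duplicate against a per-plate standard curve.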

The nature of data set [13]: Metabolic stability in mouse live microsomes assessed as compound degradation in absence of NADPH. Type of data set: ADME, Liver, Microsome. An outline of the steps:
as §2

The Cmax is the highest concentration seen after dosing. Broadly, the Vd is a proportionality between amount in the body and measured concentration, not a real space. For orientation: AUC means the area under the concentration-time curve, a measure of exposure. High values mean more exposure, low ones less exposure. With `CC(C)=CCC/C(C)=C/CC/C(C)=C/CC[C@]1(C)CCc2cc(O)cc(C)c2O1` [DELTA-TOCOTRIENOL], the AUClast in data set [1] is 32804 ng·h/mL; in [3] it was 10314 ng·h/mL. The same compound had a Cmax in data set [2] of 810 ng/mL. In addition, in data set [4], the CLH amounted to 5260 µL/min/mg. Moreover, the t1/2 in [5] was determined as 1.778 h. Moreover, the Stability entry is recorded as “Unstable” in data set [6] and “Stable” in data set [13]. This compound returned a CL in [7] of 24.92 mL/min/kg. In data set [8], the Vd was determined as 20.7 L/kg. Further, the AUC in data set [9] stood at 33456 ng·h/mL. This compound registered a concentration at 1 h in data set [10] of 800 to 1000 ng/mL. Further, the Activity entry in the data set on Mus musculus [11] and in the data set with Mus musculus [11] (tested as the 2H-labelled form) was “Tde” each time. The outcome in the data set on Mus musculus [12] and in the data set with Mus musculus [12] (tested as the 2H-labelled form) was Active.
`[2H]C([2H])([2H])C(=CCC/C(C)=C/CC/C(C)=C/CC[C@]1(C)CCc2cc(O)cc(C)c2O1)C([2H])([2H])[2H]`: the figures for the AUClast in data set [1] and in [3] were 34213 ng·h/mL and 11354 ng·h/mL, respectively. The Cmax in [2] was 970 ng/mL. This compound also came in with a CLH in data set [4] of 3580 µL/min/mg. Moreover, the t1/2 in [5] came out at 2.642 h. The figures for the Stability result in data set [6] and in [13] were “Unstable” and “Stable”, respectively. The compound also returned a CL in data set [7] of 23.3 mL/min/kg. Besides, the volume of distribution (Vd) in data set [8] is 21.3 L/kg. In addition, in data set [9], the AUC is 35707 ng·h/mL. The concentration at 1 h in data set [10] was 800 to 1000 ng/mL.
